Source: ChEMBL document CHEMBL4699606, “New type of anti-influenza agents based on benzo[d][1,3]dithiol core” (Bioorg Med Chem Lett, 2020)
The source made the active and inactive calls. The rule behind the calls is not given here.

Key:
[1] = Cytotoxicity against dog MDCK cells assessed as reduction in cell viability by MTT assay; format: cell-based, Canis lupus familiaris
[2] = Antiviral activity against Influenza A virus (A/California/07/09(H1N1))pdm09 infected in MDCK cells assessed as reduction in viral replication preincubated with compound for 1 hr followed by viral infection and measured after viral cultivation for 48 hrs by hemagglutination test; format: functional, cell-based, Influenza A virus (A/California/07/2009(H1N1))
[3] = Selectivity index, ratio of CC50 for dog MDCK cells to IC50 for Influenza A virus (A/California/07/09(H1N1)) pdm09 infected in MDCK cells; format: toxicity, cell-based; conditions: read-out: Ratio CC50/IC50
[4] = system: Influenza A virus (A/California/07/2009(H1N1)); assay: Anti-membranotropic activity against Influenza A virus (A/California/07/09(H1N1))pdm09 hemagglutinin assessed as inhibition of HA-driven chicken erythrocytes membrane fusion incubated for 30 mins by fusogenic activity assay
Outline: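 Compound mixed with virus and held 30 min at room temperature, then combined with 0.75% chicken erythrocytes at +4 °C. Fusion was triggered with MES buffer at pH 5.0. After erythrocytes sedimented, haemoglobin released by membrane lysis was read as optical density at 405 nm.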

[5] = system: Influenza A virus (A/California/07/2009(H1N1)); assay: Inhibition of Influenza A virus (A/California/07/09(H1N1))pdm09 hemagglutinin receptor binding activity
[6] = system: MDCK; assay: Antiviral activity against Influenza A virus (A/California/07/09(H1N1))pdm09 infected in MDCK cells assessed as suppression of viral replication at early stage of viral cycle after 2 hpi by time of addition assay; format: functional, cell-based; conditions: Influenza A virus (A/California/07/2009(H1N1)), time 2.0 hrs
Outline: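 Time-of-addition study in MDCK cells. Compound added at set times relative to infection (time 0 = moment of infection). Read-out was the infectious activity of viral progeny, assayed in MDCK cells.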

SMILES	CC50 [1] [µM]	IC50 [2] [µM]	selectivity ratio [3]	inhibition [4]	inhibition [5]	Activity [6]
Nc1cc(C(F)(F)F)cc2sc(=O)sc12	212	19	11	–	–	–
CC(=O)Nc1cc(C(F)(F)F)cc2sc(=O)sc12	95	38	3	–	–	–
O=C(CN1CCCCC1)Nc1cc(C(F)(F)F)cc2sc(=O)sc12	532	18	29	Dose-dependent effect	inactive	Active
O=C(CCN1CCCC1)Nc1cc(C(F)(F)F)cc2sc(=O)sc12	75	6	12	–	–	–
O=C(CCN1CCCCC1)Nc1cc(C(F)(F)F)cc2sc(=O)sc12	34	> 28.2	1	–	–	–
O=C(CN1CCCC1)Nc1cc(C(F)(F)F)cc2sc(=O)sc12	> 829	191	4	–	–	–
O=C(CN1CCOCC1)Nc1cc(C(F)(F)F)cc2sc(=O)sc12	13	5	3	–	–	–
CC(N)C12CC3CC(CC(C3)C1)C2 (stereo not given) [RIMANTADINE]	–	41	9	–	–	–
O=C(Nc1cc(C(F)(F)F)cc2sc(=O)sc12)C(F)(F)F	2.2	0.2	12	–	–	–
NC(=O)c1ncn([C@@H]2O[C@H](CO)[C@@H](O)[C@H]2O)n1 [RIBAVIRIN]	> 2130	44	48	–	–	–
O=C(CCN1CCOCC1)Nc1cc(C(F)(F)F)cc2sc(=O)sc12	104	9	11	–	–	–
